The record followed here is ChEMBL document CHEMBL1165976, “Synthesis and characterization of N,N-dialkyl and N-alkyl-N-aralkyl fenpropimorph-derived compounds as high affinity ligands for sigma receptors” (Bioorg Med Chem, 2010).

Assay [1] is described as follows: Displacement of [3H]-ditolyl guanidine from sigma 2 receptor in rat liver membranes after 1 hr by liquid scintillation counting. It counts as cell membranes, Membrane.
Assay [2] has as its target Sigma non-opioid intracellular receptor 1 (Cavia porcellus, UniProt Q60492). Briefly: Displacement of (+)-[3H]pentazocine from sigma 1 receptor in guinea pig liver homogenates after 1 hr by liquid scintillation counting. It counts as tissue-based. The method in brief:
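Microsomal membranes (17,000 g then 100,000 g pellets) from guinea pig liver, 25 µg/well, with 10 nM (+)-[3H]pentazocine and serial competitor concentrations for 1 h at 30°C. Filtered on 0.5% PEI-treated GF/B filters; bound label counted by liquid scintillation. Nonlinear regression, single-site fit; Ki by Cheng-Prusoff.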

The nature of assay [3]: Selectivity ratio of Ki for sigma 2 receptor in rat liver membranes to Ki for sigma 1 receptor in guinea pig liver homogenates. It is filed as cell membranes. Particulars: Membrane; call rule not given here.
The test system of another assay is MCF7. Description: Cytotoxicity against human MCF7 cells. It counts as functional, cell-based.
The next assay concerns MDA-MB-231. Briefly: Cytotoxicity against human MDA-MB-231 cells. It is filed as functional, cell-based.
Another assay relates to MCF-10A. Description: Cytotoxicity against human MCF10A cells. It counts as functional, cell-based.
The test system of the next assay is SF-268. Briefly: Cytotoxicity against human SF268 cells. It counts as functional, cell-based.
For another assay, the system named is SK-OV-3. Briefly: Cytotoxicity against human SKOV3 cells. It is filed as functional, cell-based.
The test system of a further assay is HCT-15. Description: Cytotoxicity against human HCT15 cells. It counts as functional, cell-based.
The next assay deals with NCI-H460. Description: Cytotoxicity against human NCI-H460 cells. It counts as functional, cell-based.
A further assay deals with A549. Briefly: Cytotoxicity against human A549 cells. It counts as functional, cell-based.
Assay [4] can be described thus: Cytotoxicity against human H1299 cells. It is filed as functional, cell-based. Particulars: NCI-H1299.
Another assay has as its system HT-29. Description: Cytotoxicity against human HT-29 cells. It counts as functional, cell-based.
For a further assay, the system named is DU-145. Briefly: Cytotoxicity against human DU145 cells. It is filed as functional, cell-based.

The structures appear in SMILES notation. Bounds are passed on as bounds.

Chain of Sigma non-opioid intracellular receptor 1 (Q60492 whole entry): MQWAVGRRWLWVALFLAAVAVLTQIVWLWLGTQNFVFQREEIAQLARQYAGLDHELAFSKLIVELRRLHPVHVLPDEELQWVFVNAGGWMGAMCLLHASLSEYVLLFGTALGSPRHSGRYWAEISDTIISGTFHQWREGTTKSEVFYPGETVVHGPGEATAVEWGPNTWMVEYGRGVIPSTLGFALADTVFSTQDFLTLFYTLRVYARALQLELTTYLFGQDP

`CCCCN(CCCC)C(=O)CCc1ccc(F)cc1`: the Ki (as a rule, a measure of affinity in units of concentration, obtained from inhibition or displacement) worked out at 126 µM in [1] (read-out: Ki) and 32.1 µM in [2] (read-out: Ki). Besides, in assay [3], the Ratio Ki came to 3.94.

In the case of `CCCCN(CCCC)CCCc1ccc([N+](=O)[O-])cc1`, the IC50 (as a rule, the concentration that gives 50% inhibition) in the assay with MCF7 was 22.4 µM; with MDA-MB-231, 57.1 µM; with MCF-10A it was > 100 µM; with SF-268, > 100 µM; in the assay on SK-OV-3, 27.9 µM; in the assay on HCT-15 it was > 100 µM. Further, the IC50 with NCI-H460 is 40.5 µM; in the assay on A549 it was > 100 µM; in assay [4], > 100 µM; in the assay on HT-29, > 100 µM; in the assay with DU-145, 32.7 µM. Also, the Ki in [1] (read-out: Ki) was 0.404 µM; in [2] (read-out: Ki) it was 0.0003 µM. The Ratio Ki in assay [3] came out at 1350.

On to `CCCN(CCCc1ccc(F)cc1)Cc1ccc(N)c(I)c1`, for which the Ki in [1] (read-out: Ki) is 133 µM. For the same compound, the Ratio Ki in [3] came out at 0.339.

For the compound `CCCN(CCCc1ccc(F)cc1)Cc1ccc(N)cc1`, the IC50 in the assay with MCF7, in the assay with MDA-MB-231, in the assay with MCF-10A, with SF-268, in the assay on SK-OV-3 and with HCT-15 was > 100 µM in each case. In addition, the IC50 (in the assay with NCI-H460; in the assay on A549; in assay [4]; in the assay on HT-29; in the assay with DU-145) was > 100 µM in each case. Besides, the Ki in assay [1] (read-out: Ki) came to 2.15 µM; in assay [2] (read-out: Ki) it was 0.164 µM. Besides, the Ratio Ki in assay [3] was 13.1.

Consider `CCCN(CCCc1ccc(F)cc1)CCc1ccc(N=[N+]=[N-])c(I)c1`, for which the IC50 was 16.8 µM in the assay on MCF7; 21.6 µM with MDA-MB-231; 88.6 µM with MCF-10A; 38.8 µM in the assay on SF-268; > 100 µM with SK-OV-3; 54.1 µM with HCT-15. Further, the IC50 in the assay with NCI-H460 is 40.3 µM; in the assay with A549, > 100 µM; in [4], 90.8 µM; in the assay with HT-29, 36.4 µM; with DU-145, 13.1 µM. For the same compound, the Ki in assay [1] (read-out: Ki) was 1.29 µM; in assay [2] (read-out: Ki), 7.24 µM. The Ratio Ki in assay [3] stood at 0.178.

Take `CCCCCCCCN(CCCCCCCC)CCCc1ccc(F)cc1`: the results for the Ki in assay [1] (read-out: Ki) and in assay [2] (read-out: Ki) were 1.65 µM and 0.665 µM, respectively. Also, the Ratio Ki in assay [3] amounted to 2.49.

On to `CCCN(CCCc1ccc([N+](=O)[O-])cc1)CCc1ccc(N)cc1`, for which the IC50 in the assay on MCF7 is 88.1 µM; in the assay with MDA-MB-231, > 100 µM; with MCF-10A, > 100 µM; in the assay on SF-268, > 100 µM; in the assay on SK-OV-3 it was > 100 µM; in the assay with HCT-15, > 100 µM. Also, the IC50 (in the assay on NCI-H460; with A549; in assay [4]; with HT-29; with DU-145) was > 100 µM in each case. Moreover, the Ki in [1] (read-out: Ki) was 0.0836 µM; in assay [2] (read-out: Ki) it was 0.006 µM. The Ratio Ki in [3] was 13.9.

In the case of `CCCCCCCCN(CCCCCCCC)C(=O)CCc1ccc(F)cc1`, the figures for the Ki entry in assay [1] and in [2] (read-out: Ki) were “Not Active” and 53.6 µM, respectively.

Regarding `CCCN(Cc1cccc([N+](=O)[O-])c1)C(=O)CCc1ccc(F)cc1`, the Ki in assay [1] (read-out: Ki) is 236 µM; in assay [2], “Not Active”.

Turning to `CCCNCCCc1ccc(F)cc1`, the Ki stood at 0.23 µM in assay [1] (read-out: Ki) and 0.091 µM in [2] (read-out: Ki). Further, the Ratio Ki in assay [3] was 2.53.

For the compound `CCCN(CCCc1ccc(F)cc1)CCc1ccc(N)cc1`, the IC50 in the assay with MCF7 is 41.3 µM; in the assay on MDA-MB-231, 68.1 µM; in the assay with MCF-10A, > 100 µM; in the assay on SF-268, > 100 µM; with SK-OV-3 it was 20.2 µM; with HCT-15, > 100 µM. Also, the IC50 was 44.8 µM with NCI-H460; > 100 µM in the assay on A549; > 100 µM in assay [4]; > 100 µM with HT-29; > 100 µM with DU-145. Moreover, the inhibitory constant (Ki) came to 0.12 µM in assay [1] (read-out: Ki) and 2.59 µM in assay [2] (read-out: Ki). Further, the Ratio Ki in [3] was found to be 0.046.

`CCCNCCc1ccc([N+](=O)[O-])cc1`: the Ki is 53.6 µM in assay [1] (read-out: Ki) and 2.25 µM in assay [2] (read-out: Ki). For the same compound, the Ratio Ki in assay [3] was 23.8.

For the compound `CCCN(CCCc1ccc(F)cc1)Cc1ccc(N=[N+]=[N-])c(I)c1`, in assay [2] (read-out: Ki), the Ki is 89 µM. In addition, the Ratio Ki in assay [3] is > 571.

On to `CCCCN(CCCC)CCCc1ccc(F)cc1`, for which the IC50 in the assay on MCF7 is > 100 µM; in the assay with MDA-MB-231, > 100 µM; in the assay on MCF-10A, > 100 µM; in the assay on SF-268, > 100 µM; with SK-OV-3, 56.2 µM; in the assay with HCT-15 it was > 100 µM. Besides, the IC50 (with NCI-H460; in the assay on A549; in assay [4]; in the assay on HT-29; in the assay with DU-145) was > 100 µM each time. The figures for the Ki in [1] (read-out: Ki) and in assay [2] (read-out: Ki) were 0.685 µM and 0.0177 µM, respectively. In assay [3], the Ratio Ki came out at 38.7.
